Source: ChEMBL document CHEMBL1157832, “Cytotoxic effects of tanshinones from Salvia miltiorrhiza on doxorubicin-resistant human liver cancer cells” (J Nat Prod, 2010)
The source made the active and inactive calls. The rule behind the calls is not given here.

Columns and labels:
[1] = Cytotoxicity against human THLE3 cells by MTT assay; type: cell-based
In short: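 THLE-3 immortalized liver cells cultured in BEGM kit medium, 37 °C, 5% CO2; 9 × 10^3 cells/well. After compound incubation, MTT (0.5 mg/mL) added for 3 h at 37 °C; formazan dissolved in DMSO and read at 570 nm. Untreated cells as vehicle control; DMSO final 0.25% (v/v). EC50 of growth inhibition, n = 3.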

Hep 3B2 [2] = assay: Induction of apoptosis in human Hep3B cells deficient in p53 gene assessed as PARP cleavage by Western blot; type: functional, cell-based
In short: (§1)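 Cells treated 24 h, then lysed in Tris 50 mM/NaCl 100 mM/EDTA 5 mM/pyrophosphate 67 mM/1% Triton X-100, pH 7.5, with protease inhibitors. 20 µg soluble protein on 8% SDS-PAGE, nitrocellulose transfer, anti-PARP 1:1000 overnight at 4 °C, HRP anti-rabbit 1:2000 1 h, ECL. β-actin reprobe as loading reference; band densitometry; n = 3.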

HepG2 [3] = assay: Induction of apoptosis in human HepG2 cells expressing wild type p53 gene assessed as PARP cleavage by Western blot; type: functional, cell-based; in short: as §1
[4] = Cytotoxicity against human Hep3B cells deficient in p53 gene by MTT assay; type: functional, cell-based, Hep 3B2
In short: (§2)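 Proliferation was measured by MTT. Cells were seeded at 9 × 10^3 per well and exposed to drug for an unstated period. MTT (0.5 mg/mL) was then added for 3 h at 37 °C, formazan was dissolved in DMSO, and absorbance was read at 570 nm against untreated vehicle controls (final DMSO 0.25% v/v). HepG2 was grown in MEM. Hep3B and PLC/PRF/5 were grown in DMEM with nonessential amino acids and 10% FBS. The doxorubicin-resistant HepG2 subclone was grown in RPMI 1640 with 10% FBS plus 1.2 µM doxorubicin to maintain Pgp.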

HepG2 [5] = assay: Induction of apoptosis in human HepG2 cells expressing wild type p53 gene assessed as caspase 3 activation; type: functional, cell-based
In short: (§3)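 Cells were treated for 24 h, with etoposide as positive control. Cells (1 × 10^7) were lysed for 2 h at 4 °C and spun at 16000g for 10 min. The supernatant was mixed with assay buffer and the colorimetric substrate […], and pNA release was read at 405 nm. Soluble protein was determined by BCA.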

[6] = Cytotoxicity against human PLC/PRF/5 cells expressing mutant p53 gene (codon 249) by MTT assay; type: functional, cell-based; in short: as §2
HepG2 [7] = assay: Cytotoxicity against doxorubicin resistant human HepG2 cells expressing wild type p53 gene by MTT assay; type: functional, cell-based; in short: as §2
Hep 3B2 [8] = assay: Induction of apoptosis in human Hep3B cells deficient in p53 gene assessed as caspase 3 activation; type: functional, cell-based; in short: as §3
PLC-PRF-5 [9] = assay: Induction of apoptosis in human PLC/PRF/5 cells expressing mutant p53 gene (codon 249) assessed as caspase 3 activation at 6.25 uM relative to control; type: functional
In short: (§4)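 After 24 h treatment, 1 × 10^7 cells lysed 2 h at 4 °C and spun at 16000g for 10 min. Supernatant incubated with caspase-3 substrate […], pNA release read at 405 nm, and protein measured by BCA. Activity expressed as fold of control; etoposide as positive control.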

PLC-PRF-5 [10] = assay: Induction of apoptosis in human PLC/PRF/5 cells expressing mutant p53 gene (codon 249) assessed as PARP cleavage by Western blot; type: functional, cell-based; in short: as §1
HepG2 [11] = assay: Induction of apoptosis in human HepG2 cells expressing wild type p53 gene assessed as caspase 3 activation at 6.25 uM relative to control; type: functional; in short: as §4
HepG2 [12] = assay: Effect on MRP2 protein expression in human HepG2 cells expressing wild type p53 gene at 25 uM after 24 hrs by Western blot; type: functional, cell-based
In short: (§5)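 HepG2 cells (MEM, 10% FBS) exposed to 25 µM for 24 h; lysates run on SDS-PAGE, transferred to nitrocellulose and probed with anti-MRP1 or anti-MRP2 antibodies, ECL detection. DMSO final 0.25% (v/v).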

HepG2 [13] = assay: Cytotoxicity against human HepG2 cells expressing wild type p53 gene by MTT assay; type: functional, cell-based; in short: as §2
HepG2 [14] = assay: Effect on MRP1 protein expression in human HepG2 cells expressing wild type p53 gene at 25 uM after 24 hrs by Western blot; type: functional, cell-based; in short: as §5
HepG2 [15] = assay: Inhibition of […] doxorubicin efflux in doxorubicin resistant human HepG2 cells uM by flow cytometry; type: cell-based
PLC-PRF-5 [16] = assay: Induction of apoptosis in human PLC/PRF/5 cells expressing mutant p53 gene (codon 249) assessed as caspase 3 activation; type: functional, cell-based; in short: as §4
P-gp (ABCB1) [17] = molecular target: T1, P-gp (ABCB1) (Homo sapiens, UniProt P08183); assay: Inhibition of P-gp in doxorubicin-resistant human HepG2 cells assessed as potentiation of doxorubicin cytostatic effect at 25 uM by MTT assay; type: cell-based; conditions: probe doxorubicin
In short: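 R-HepG2 cells (doxorubicin-selected HepG2 subclone kept in RPMI 1640 with 1.2 µM doxorubicin) co-treated with compound and doxorubicin; growth read by MTT (0.5 mg/mL, 3 h, 570 nm). Interaction scored by Chou–Talalay combination index at EC20/EC50 levels, Loewe additivity and Bliss independence.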

[18] = molecular target: T2, Multidrug resistance-associated protein 1 (Homo sapiens, UniProt P33527); assay: Inhibition of MRP1-mediated doxorubicin efflux in doxorubicin resistant human HepG2 cells at 100 uM by flow cytometry; type: cell-based; conditions: hepg2, 100 µM
[19] = molecular target: T2, Multidrug resistance-associated protein 1; assay: Inhibition of MRP1-mediated doxorubicin efflux in doxorubicin resistant human HepG2 cells at 10 to 100 uM by flow cytometry; type: cell-based
P-gp (ABCB1) [20] = molecular target: T1, P-gp (ABCB1); assay: Inhibition of P-gp in doxorubicin-resistant human HepG2 cells assessed as potentiation of doxorubicin cytostatic effect at 6.25 uM by MTT assay; type: cell-based; conditions: probe doxorubicin

T2 sequence (P33527 whole entry): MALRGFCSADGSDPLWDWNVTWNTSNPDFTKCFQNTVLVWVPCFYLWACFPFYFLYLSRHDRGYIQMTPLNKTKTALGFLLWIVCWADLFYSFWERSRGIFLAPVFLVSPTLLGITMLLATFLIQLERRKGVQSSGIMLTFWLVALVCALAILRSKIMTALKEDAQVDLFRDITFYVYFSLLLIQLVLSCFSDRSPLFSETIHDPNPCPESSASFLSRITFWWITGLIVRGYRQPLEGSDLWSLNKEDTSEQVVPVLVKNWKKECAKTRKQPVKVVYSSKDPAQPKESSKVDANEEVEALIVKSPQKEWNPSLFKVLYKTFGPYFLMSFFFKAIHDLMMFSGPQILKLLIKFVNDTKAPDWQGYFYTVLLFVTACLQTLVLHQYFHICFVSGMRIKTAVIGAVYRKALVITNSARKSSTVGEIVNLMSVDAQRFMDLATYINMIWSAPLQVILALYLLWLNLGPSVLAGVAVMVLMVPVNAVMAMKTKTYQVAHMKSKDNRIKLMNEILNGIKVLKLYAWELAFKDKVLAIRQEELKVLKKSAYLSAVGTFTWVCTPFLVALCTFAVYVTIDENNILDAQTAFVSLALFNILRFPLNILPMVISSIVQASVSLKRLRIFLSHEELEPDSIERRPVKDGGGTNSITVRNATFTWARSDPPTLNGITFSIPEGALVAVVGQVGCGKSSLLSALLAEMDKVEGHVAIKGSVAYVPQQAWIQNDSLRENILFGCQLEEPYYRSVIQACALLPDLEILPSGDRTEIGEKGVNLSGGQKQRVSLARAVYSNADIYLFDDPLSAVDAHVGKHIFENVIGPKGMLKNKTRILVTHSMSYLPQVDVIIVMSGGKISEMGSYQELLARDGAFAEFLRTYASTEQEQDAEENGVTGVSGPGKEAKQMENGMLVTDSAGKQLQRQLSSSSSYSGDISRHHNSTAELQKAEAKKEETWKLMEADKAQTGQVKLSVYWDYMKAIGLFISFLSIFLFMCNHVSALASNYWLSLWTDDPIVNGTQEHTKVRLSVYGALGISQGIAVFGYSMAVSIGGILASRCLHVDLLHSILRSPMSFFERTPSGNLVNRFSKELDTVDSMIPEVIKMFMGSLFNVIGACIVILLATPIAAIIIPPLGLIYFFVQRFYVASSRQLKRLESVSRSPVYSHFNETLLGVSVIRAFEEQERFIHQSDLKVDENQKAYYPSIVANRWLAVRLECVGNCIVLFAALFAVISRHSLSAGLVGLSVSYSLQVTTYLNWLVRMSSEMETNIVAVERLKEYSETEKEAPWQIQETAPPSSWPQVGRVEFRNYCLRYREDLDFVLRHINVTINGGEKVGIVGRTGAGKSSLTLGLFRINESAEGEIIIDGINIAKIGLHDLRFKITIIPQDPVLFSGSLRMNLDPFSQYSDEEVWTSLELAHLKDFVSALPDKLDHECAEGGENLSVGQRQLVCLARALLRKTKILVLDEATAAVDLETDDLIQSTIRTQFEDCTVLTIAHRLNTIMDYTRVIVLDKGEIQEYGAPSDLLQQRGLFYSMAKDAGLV
T1 sequence (P08183 whole entry): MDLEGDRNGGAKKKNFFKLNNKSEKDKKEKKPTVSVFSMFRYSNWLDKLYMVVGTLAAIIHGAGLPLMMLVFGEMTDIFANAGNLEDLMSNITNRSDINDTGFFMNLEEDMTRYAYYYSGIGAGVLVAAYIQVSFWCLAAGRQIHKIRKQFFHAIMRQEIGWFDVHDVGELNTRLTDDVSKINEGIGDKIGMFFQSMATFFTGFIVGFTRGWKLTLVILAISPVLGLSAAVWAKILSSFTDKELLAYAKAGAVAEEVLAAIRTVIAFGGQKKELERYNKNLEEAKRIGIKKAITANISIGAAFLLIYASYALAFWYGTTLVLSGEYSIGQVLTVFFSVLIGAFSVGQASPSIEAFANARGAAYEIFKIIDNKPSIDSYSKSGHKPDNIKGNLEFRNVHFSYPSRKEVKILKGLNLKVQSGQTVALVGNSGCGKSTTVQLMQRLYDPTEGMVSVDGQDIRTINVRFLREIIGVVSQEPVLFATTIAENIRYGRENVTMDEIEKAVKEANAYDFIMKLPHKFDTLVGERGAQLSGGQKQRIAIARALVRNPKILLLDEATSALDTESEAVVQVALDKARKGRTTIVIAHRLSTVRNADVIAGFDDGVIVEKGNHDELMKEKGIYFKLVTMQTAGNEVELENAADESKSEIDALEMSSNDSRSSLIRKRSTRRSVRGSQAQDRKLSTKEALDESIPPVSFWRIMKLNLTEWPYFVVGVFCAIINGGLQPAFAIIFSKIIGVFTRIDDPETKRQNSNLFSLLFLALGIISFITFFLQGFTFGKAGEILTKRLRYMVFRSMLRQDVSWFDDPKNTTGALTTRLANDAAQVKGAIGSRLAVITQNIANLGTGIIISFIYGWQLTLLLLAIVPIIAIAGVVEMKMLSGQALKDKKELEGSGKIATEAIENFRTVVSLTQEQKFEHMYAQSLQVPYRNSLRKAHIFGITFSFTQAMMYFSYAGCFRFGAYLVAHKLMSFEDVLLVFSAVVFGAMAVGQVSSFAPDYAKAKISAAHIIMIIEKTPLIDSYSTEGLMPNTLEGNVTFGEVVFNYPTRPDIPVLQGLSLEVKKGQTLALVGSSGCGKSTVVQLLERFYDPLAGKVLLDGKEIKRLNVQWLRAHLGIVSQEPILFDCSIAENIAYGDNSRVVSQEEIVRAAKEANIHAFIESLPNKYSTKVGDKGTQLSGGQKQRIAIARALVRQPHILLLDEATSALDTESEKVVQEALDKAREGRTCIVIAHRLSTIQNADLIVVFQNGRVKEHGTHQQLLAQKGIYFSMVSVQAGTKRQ

With Cc1cccc2c3c(ccc12)C1=C(C(=O)C3=O)[C@@H](C)CO1 [DIHYDROTANSHINONE I] the EC50 [1] was 6.5 µM, the Activity (Hep 3B2 [2]) was “inactive” and the Activity (HepG2 [3]) was “Dose-dependent effect”. For the same molecule, the EC50 [4] was 5.5 µM, the Activity (HepG2 [5]) was “Active” and the EC50 [6] was greater than 10 µM. The EC50 (HepG2 [7]) was 4.7 µM, the Activity (Hep 3B2 [8]) was “inactive” and the “fold change (FC)” value (PLC-PRF-5 [9]) was 2.5. The Activity (PLC-PRF-5 [10]) was “Active”, the “fold change (FC)” value (HepG2 [11]) was 2 and the Activity (HepG2 [12]) was “inactive”. For the same molecule, the EC50 (HepG2 [13]) was 2.5 µM and the Activity (HepG2 [14]) was “inactive”.

In the case of C=C(CC)C(=O)c1ccc(OCC(=O)O)c(Cl)c1Cl, the inhibition (HepG2 [15]) is reported as “Active”.

In the case of C[C@H]1COC2=C1C(=O)C(=O)c1c2ccc2c1CCCC2(C)C [CRYPTOTANSHINONE], the EC50 [1] is reported as 22.9 µM, the Activity (Hep 3B2 [2]) is reported as “inactive” and the Activity (HepG2 [3]) is reported as “Dose-dependent effect”. The Activity (PLC-PRF-5 [16]) was “Dose-dependent effect”, the Activity (HepG2 [5]) was “Active” and the Activity (Hep 3B2 [8]) was “inactive”. The inhibition at 25 µM (P-gp (ABCB1) [17]) was 50%, the Activity (HepG2 [12]) was “inactive” and the Activity (HepG2 [14]) was “inactive”.

With Cc1coc2c1C(=O)C(=O)c1c-2ccc2c1CCCC2(C)C [TANSHINONE IIA] the EC50 [1] was 57.5 µM, the Activity (Hep 3B2 [2]) was “inactive” and the Activity (HepG2 [3]) was “Dose-dependent effect”. The Activity (HepG2 [5]) was “Active”, the Activity (Hep 3B2 [8]) was “inactive” and the Activity (HepG2 [12]) was “inactive”. The Activity (HepG2 [14]) was “inactive”.

With COc1ccc2c(c1)c(CC(=O)O)c(C)n2C(=O)c1ccc(Cl)cc1 [INDOMETHACIN] the “inhibition (INH)” value [18] was “Active” and the “inhibition (INH)” value [19] was “Not Active”.

For COc1cc([C@@H]2c3cc4c(cc3[C@@H](O[C@@H]3O[C@@H]5CO[C@@H](C)O[C@H]5[C@H](O)[C@H]3O)[C@H]3COC(=O)[C@H]23)OCO4)cc(OC)c1O, the Activity (HepG2 [5]) was “Active” and the Activity (Hep 3B2 [8]) was “inactive”.

Molecule COc1cccc2c1C(=O)c1c(O)c3c(c(O)c1C2=O)C[C@@](O)(C(=O)CO)C[C@@H]3O[C@H]1C[C@H](N)[C@H](O)[C@H](C)O1 [DOXORUBICIN] has an EC50 [4] of 5.6 µM, an EC50 [6] greater than 10 µM and an EC50 (HepG2 [7]) greater than 10 µM. The EC50 (HepG2 [13]) was 6.1 µM.

In the case of Cc1coc2c1C(=O)C(=O)c1c-2ccc2c(C)cccc12 [TANSHINONE I], the EC50 [1] is reported as 74.1 µM, the Activity (Hep 3B2 [2]) is reported as “inactive” and the Activity (HepG2 [3]) is reported as “Dose-dependent effect”. The EC50 [4] was greater than 10 µM, the Activity (HepG2 [5]) was “Active” and the inhibition at 6.25 µM (P-gp (ABCB1) [20]) was 50%. The EC50 [6] was greater than 10 µM, the EC50 (HepG2 [7]) was greater than 10 µM and the Activity (Hep 3B2 [8]) was “inactive”. For the same molecule, the Activity (PLC-PRF-5 [10]) was “Active”, the Activity (HepG2 [12]) was “inactive” and the EC50 (HepG2 [13]) was 6.3 µM. The Activity (HepG2 [14]) was “inactive”.
